Source: ChEMBL document CHEMBL4396869, “Design and Synthesis of Selective Phosphodiesterase 4D (PDE4D) Allosteric Inhibitors for the Treatment of Fragile X Syndrome and Other Brain Disorders” (J Med Chem, 2019)
The source made the active and inactive calls. The rule behind the calls is not given here.

Tests used:
[1] = Toxicity in dog assessed as emesis at 100 mg/kg, po; type: organism-based, Canis lupus familiaris; settings: in vivo
[2] = target: cGMP-inhibited 3',5'-cyclic phosphodiesterase 3B (Homo sapiens, UniProt Q13370); assay: Inhibition of recombinant N-terminal GST-tagged human PDE3B (592-end residues) expressed in baculovirus infected Sf9 cells using FAM-cAMP as substrate incubated for 60 mins by fluorescence assay; settings: sf9, 1 h
Cytochrome P450 2C19 = Cytochrome P450 2C19 (Homo sapiens, UniProt P33261); assay: Inhibition of […] (unknown origin) by fluorescence-based assay; type: ADME
Procedure, shortened: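 CYP inhibition run with a fluorescent substrate by a contract laboratory under standard protocols; IC50 reported.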

[3] = target: cAMP and cAMP-inhibited cGMP 3',5'-cyclic phosphodiesterase 10A (Homo sapiens, UniProt Q9Y233); assay: Inhibition of recombinant human N-terminal GST-tagged PDE10A1 (2 to 789 residues) expressed in baculovirus infected Sf9 cells using FAM-cAMP as substrate incubated for 60 mins by fluorescence assay; settings: sf9, 1 h
[4] = Vascular toxicity in dog measured for 90 days; parameters: species or system Canis lupus familiaris; settings: in vivo, 2160 h
[5] = Vascular toxicity in dog during 90 days study by microscopic analysis; parameters: species or system Canis lupus familiaris; settings: in vivo, 2160 h
Mus musculus = assay: Memory enhancement effect in ICR mouse assessed as improvement in novel object discrimination at 0.3 to 30 mg/kg, po administered via gavage measured for 5 mins by open field test; type: functional, organism-based
Procedure, shortened: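 Male ICR mice (25–30 g), dosed by oral gavage in 5% DMSO, 5% Solutol in PBS. Three phases in an open field box: 10 min habituation on day 1, 5 min training with identical objects on day 2, 5 min test with familiar and novel objects on day 3 (24 h delay). Exploration times recorded; discrimination index d2 = (b − a)/(a + b).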

[6] = target: T1, 3',5'-cyclic-AMP phosphodiesterase 4D (Homo sapiens, UniProt Q08499); assay: Inhibition of recombinant human full length N-terminal GST-tagged PDE4D3 expressed in baculovirus infected Sf9 cells using FAM-cAMP as substrate incubated for 60 mins by fluorescence assay; settings: sf9, 1 h
[7] = Permeability across apical to basal side in MDCK-MDR1 cells; type: ADME, cell-based, Canis lupus familiaris; settings: dog
Procedure, shortened: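 Cellular permeability in MDCK-MDR1 cells, apical-to-basal and basal-to-apical, run by a contract lab using standard protocols. Efflux ratio taken as B-A/A-B.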

[8] = Ratio of drug level in C57Bl6 mouse brain to plasma; type: ADME
[9] = Oral bioavailability in C57Bl6 mouse; type: ADME, organism-based; settings: in vivo
[10] = Oral bioavailability in dog; type: ADME, organism-based, Canis lupus familiaris; settings: in vivo
[11] = Protein binding in human plasma; type: ADME, cell-free; settings: read-out: PPB
[12] = Cardiovascular toxicity in dog at 100 mg/kg, po; type: organism-based, Canis lupus familiaris; settings: in vivo
[13] = Protein binding in mouse plasma; type: ADME, cell-free; settings: read-out: PPB
[14] = Vascular toxicity in rat during 28 days study by microscopic analysis; settings: in vivo, 672 h
[15] = target: Cone cGMP-specific 3',5'-cyclic phosphodiesterase subunit alpha' (Homo sapiens, UniProt P51160); assay: Inhibition of recombinant human N-terminal GST-tagged PDE6C expressed in baculovirus infected Sf9 cells using FAM-cGMP as substrate incubated for 60 mins by fluorescence assay; settings: sf9, 1 h
[16] = target: 3',5'-cyclic-AMP phosphodiesterase 4C (Homo sapiens, UniProt Q08493); assay: Inhibition of recombinant human full length N-terminal GST-tagged PDE4C1 expressed in baculovirus infected Sf9 cells using FAM-cAMP as substrate incubated for 60 mins by fluorescence assay; settings: sf9, 1 h
[17] = target: 3',5'-cyclic-AMP phosphodiesterase 7B (Homo sapiens, UniProt Q9NP56); assay: Inhibition of recombinant human N-terminal GST-tagged/C-terminal His-tagged PDE7B (109 to end residues) expressed in baculovirus infected Sf9 cells using FAM-cAMP as substrate incubated for 60 mins by fluorescence assay; settings: sf9, 1 h
[18] = Toxicity in dog assessed as tremor at 100 mg/kg, po; type: organism-based, Canis lupus familiaris; settings: in vivo
[19] = (§1) Inhibition of recombinant human His6-tagged PDE4D7 UCR1 S129D mutant expressed in baculovirus infected Sf9 insect cells using cAMP as substrate preincubated for 5 to 10 mins followed by substrate addition and measured for 10 mins in presence of BSA by yeast myokinase/pyruvate kinase/lactate dehydrogenase-coupled fluorescence assay
[20] = Protein binding in rat plasma; type: ADME, cell-free; settings: read-out: PPB
[21] = Stability in rat liver microsomes assessed as parent compound remaining at 1 uM measured after 30 mins by LC-MS/MS analysis; type: ADME, Microsome; settings: read-out: Stability
Procedure, shortened: (§2)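 Liver microsome stability run by a contract lab using standard protocols. Parent compound remaining measured after 30 min incubation.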

[22] = Toxicity in rat assessed as effect on CNS up to 60 mg/kg, po; type: organism-based; settings: in vivo
[23] = Toxicity in rat assessed as weight loss at 100 mg/kg, po; type: organism-based; settings: in vivo
[24] = Aqueous kinetic solubility of the compound in pH 7.4 PBS buffer at 100 uM measured after 1 hr; type: physicochemical; settings: pH 7.4, 1 h
[25] = target: Dual 3',5'-cyclic-AMP and -GMP phosphodiesterase 11A (Homo sapiens, UniProt Q9HCR9); assay: Inhibition of recombinant human full length N-terminal GST-tagged PDE11A expressed in baculovirus infected Sf9 cells using FAM-cAMP as substrate incubated for 60 mins by fluorescence assay; settings: sf9, 1 h
[26] = Inhibition of recombinant human N-terminal GST-tagged PDE4D7 (2 to 748 residues) expressed in baculovirus infected Sf9 cells using FAM-cAMP as substrate incubated for 60 mins by fluorescence assay; settings: sf9, 1 h
[27] = Stability in dog liver microsomes assessed as parent compound remaining at 1 uM measured after 30 mins by LC-MS/MS analysis; type: ADME, Canis lupus familiaris, Microsome; settings: read-out: Stability; procedure, shortened: as §2
[28] = target: T1, 3',5'-cyclic-AMP phosphodiesterase 4D; assay: as §1, with “PDE4D2” for “PDE4D7 UCR1 S129D mutant”, “mins” for “mins in presence of BSA”, “assay relative to control” for “assay”; settings: sf9, 10 min
[29] = Stability in mouse liver microsomes assessed as parent compound remaining at 1 uM measured after 30 mins by LC-MS/MS analysis; type: ADME, Microsome; settings: read-out: Stability; procedure, shortened: as §2
[30] = Cmax in ICR mouse at 0.3 mg/kg, po; type: ADME, organism-based; parameters: dose 0.3 mg/kg, route oral; settings: in vivo
[31] = target: Dual specificity calcium/calmodulin-dependent 3',5'-cyclic nucleotide phosphodiesterase 1A (Homo sapiens, UniProt P54750); assay: Inhibition of recombinant human full length N-terminal GST-tagged PDE1A5 expressed in baculovirus infected Sf9 insect cells using FAM-cAMP as substrate measured after 1 hr by fluorescence assay; settings: sf9, 1 h

T1 sequence (Q08499 whole entry): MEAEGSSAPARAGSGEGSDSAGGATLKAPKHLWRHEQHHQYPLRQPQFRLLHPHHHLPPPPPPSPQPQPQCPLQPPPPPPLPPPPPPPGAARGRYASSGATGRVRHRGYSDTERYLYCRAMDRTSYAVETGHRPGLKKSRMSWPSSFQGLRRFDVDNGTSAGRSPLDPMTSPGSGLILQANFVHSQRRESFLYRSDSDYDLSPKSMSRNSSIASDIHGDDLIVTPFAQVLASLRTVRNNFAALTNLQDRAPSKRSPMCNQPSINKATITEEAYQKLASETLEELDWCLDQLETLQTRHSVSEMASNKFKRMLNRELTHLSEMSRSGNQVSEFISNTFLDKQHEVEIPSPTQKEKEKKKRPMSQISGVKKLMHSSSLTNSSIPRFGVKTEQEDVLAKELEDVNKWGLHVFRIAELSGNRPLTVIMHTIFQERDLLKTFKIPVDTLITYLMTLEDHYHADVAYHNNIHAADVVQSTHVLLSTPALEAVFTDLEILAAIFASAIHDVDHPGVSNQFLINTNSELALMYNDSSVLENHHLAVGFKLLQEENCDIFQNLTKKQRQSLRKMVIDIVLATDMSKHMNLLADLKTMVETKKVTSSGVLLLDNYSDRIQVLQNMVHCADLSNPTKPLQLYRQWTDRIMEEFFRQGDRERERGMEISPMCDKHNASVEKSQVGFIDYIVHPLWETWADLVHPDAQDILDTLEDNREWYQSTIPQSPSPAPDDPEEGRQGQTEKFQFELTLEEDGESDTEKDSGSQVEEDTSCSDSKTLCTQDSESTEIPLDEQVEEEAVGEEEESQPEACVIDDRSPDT
Chain of 3',5'-cyclic-AMP phosphodiesterase 7B (Q9NP56 whole entry): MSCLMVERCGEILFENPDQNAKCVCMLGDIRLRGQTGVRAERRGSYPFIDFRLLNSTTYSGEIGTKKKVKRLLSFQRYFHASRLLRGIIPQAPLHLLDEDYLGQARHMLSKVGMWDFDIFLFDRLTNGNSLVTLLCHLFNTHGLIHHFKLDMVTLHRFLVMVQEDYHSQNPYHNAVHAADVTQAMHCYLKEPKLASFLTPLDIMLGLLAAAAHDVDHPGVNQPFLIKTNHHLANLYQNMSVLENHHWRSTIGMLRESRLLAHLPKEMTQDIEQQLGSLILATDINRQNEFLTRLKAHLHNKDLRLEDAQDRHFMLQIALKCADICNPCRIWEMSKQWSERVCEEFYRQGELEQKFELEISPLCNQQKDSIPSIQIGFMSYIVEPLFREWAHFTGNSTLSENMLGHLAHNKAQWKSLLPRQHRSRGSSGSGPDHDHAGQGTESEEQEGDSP
Chain of Cytochrome P450 2C19 (P33261 whole entry): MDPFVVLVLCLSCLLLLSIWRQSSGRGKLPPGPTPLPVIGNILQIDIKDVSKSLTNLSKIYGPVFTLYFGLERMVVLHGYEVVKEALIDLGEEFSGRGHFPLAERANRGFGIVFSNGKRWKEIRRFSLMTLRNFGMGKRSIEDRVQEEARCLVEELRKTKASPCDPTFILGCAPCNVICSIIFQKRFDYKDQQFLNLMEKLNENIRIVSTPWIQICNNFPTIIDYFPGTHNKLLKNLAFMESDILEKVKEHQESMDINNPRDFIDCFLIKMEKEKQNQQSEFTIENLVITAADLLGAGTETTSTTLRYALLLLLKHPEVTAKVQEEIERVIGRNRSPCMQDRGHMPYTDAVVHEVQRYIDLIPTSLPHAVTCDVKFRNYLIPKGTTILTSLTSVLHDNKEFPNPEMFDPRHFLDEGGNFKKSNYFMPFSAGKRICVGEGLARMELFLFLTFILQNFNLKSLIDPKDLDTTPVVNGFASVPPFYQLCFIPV
Chain of cGMP-inhibited 3',5'-cyclic phosphodiesterase 3B (Q13370 whole entry): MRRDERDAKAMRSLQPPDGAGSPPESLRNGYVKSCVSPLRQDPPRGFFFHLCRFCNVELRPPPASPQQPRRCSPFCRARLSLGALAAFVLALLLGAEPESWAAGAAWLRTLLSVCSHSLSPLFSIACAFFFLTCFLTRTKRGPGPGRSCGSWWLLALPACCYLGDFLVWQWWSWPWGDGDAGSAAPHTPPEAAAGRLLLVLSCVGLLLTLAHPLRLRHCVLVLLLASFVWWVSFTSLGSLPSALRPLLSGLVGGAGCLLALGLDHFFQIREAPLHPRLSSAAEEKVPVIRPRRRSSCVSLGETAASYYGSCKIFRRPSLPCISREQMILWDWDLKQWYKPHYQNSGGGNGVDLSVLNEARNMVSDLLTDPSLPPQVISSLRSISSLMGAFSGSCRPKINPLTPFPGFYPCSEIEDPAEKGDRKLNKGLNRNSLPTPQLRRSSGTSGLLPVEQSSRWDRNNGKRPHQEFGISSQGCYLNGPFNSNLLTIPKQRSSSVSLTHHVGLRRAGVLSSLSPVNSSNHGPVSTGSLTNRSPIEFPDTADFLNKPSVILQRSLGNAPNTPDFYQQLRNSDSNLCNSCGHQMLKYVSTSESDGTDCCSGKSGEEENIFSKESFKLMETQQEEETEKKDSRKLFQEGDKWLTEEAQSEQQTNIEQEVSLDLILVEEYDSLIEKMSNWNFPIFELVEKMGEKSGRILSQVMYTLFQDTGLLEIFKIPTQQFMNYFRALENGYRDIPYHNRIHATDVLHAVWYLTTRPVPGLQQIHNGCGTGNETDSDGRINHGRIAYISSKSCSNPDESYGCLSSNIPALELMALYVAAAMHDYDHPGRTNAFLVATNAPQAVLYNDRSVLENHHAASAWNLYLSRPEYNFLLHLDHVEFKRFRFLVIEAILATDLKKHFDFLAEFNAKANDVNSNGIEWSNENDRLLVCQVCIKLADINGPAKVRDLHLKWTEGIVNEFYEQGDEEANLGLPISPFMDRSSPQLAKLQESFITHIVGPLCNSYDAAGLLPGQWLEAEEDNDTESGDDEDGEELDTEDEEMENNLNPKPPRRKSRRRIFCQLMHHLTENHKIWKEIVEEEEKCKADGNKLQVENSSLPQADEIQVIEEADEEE
Chain of cAMP and cAMP-inhibited cGMP 3',5'-cyclic phosphodiesterase 10A (Q9Y233 whole entry, the tested form may be a part): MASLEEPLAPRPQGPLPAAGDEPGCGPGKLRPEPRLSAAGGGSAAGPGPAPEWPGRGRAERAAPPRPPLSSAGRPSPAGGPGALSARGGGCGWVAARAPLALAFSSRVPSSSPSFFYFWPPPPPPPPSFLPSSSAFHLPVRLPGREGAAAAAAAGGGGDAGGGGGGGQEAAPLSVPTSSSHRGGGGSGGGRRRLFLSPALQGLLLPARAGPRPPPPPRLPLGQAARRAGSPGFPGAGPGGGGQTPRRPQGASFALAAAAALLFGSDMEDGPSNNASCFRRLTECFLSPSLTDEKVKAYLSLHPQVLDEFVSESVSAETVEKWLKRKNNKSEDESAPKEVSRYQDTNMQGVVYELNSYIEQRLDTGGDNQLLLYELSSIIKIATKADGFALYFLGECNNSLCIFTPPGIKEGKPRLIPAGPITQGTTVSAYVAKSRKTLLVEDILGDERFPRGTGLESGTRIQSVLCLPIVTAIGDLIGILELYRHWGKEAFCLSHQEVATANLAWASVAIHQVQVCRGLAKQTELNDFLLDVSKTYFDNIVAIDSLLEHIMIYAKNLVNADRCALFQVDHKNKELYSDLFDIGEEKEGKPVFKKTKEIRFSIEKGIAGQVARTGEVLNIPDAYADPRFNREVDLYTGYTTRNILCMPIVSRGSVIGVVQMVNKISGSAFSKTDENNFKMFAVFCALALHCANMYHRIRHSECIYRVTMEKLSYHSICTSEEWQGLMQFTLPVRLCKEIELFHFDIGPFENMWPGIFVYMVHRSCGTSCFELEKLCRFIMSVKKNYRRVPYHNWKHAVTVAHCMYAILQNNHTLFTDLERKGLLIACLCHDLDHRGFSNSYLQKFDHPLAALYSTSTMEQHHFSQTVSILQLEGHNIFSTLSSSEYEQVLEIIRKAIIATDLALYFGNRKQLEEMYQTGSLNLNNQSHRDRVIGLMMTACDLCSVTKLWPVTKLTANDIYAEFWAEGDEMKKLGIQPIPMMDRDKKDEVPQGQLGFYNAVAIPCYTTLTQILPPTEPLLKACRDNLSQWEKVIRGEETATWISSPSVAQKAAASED
Chain of 3',5'-cyclic-AMP phosphodiesterase 4C (Q08493 whole entry): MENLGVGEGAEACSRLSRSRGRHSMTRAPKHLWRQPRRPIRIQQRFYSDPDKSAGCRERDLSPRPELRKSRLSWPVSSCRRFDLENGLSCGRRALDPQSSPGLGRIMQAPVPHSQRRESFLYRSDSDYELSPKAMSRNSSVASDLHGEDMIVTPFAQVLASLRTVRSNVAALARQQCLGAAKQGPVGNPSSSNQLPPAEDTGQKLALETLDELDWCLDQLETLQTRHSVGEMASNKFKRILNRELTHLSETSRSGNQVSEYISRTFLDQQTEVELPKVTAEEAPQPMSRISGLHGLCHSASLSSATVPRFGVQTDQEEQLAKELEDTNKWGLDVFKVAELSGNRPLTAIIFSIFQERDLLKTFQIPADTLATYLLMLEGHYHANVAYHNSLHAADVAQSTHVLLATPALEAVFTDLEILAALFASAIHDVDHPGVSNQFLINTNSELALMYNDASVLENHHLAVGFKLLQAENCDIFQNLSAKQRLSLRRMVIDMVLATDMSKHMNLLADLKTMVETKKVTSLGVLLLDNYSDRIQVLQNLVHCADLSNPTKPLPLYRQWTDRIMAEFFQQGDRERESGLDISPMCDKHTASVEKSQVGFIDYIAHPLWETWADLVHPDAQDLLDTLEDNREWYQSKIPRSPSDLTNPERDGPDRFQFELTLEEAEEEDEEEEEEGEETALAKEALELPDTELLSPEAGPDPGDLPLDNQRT

In the case of `O=C(O)Cc1ccc(Cc2cc(-c3cccc(Cl)c3)nc(C(F)(F)F)c2)cc1` [ZATOLMILAST], the Activity [1] is reported as “Toxic”, the “inhibition (INH)” value [2] is reported as “Not Active” and the IC50 (Cytochrome P450 2C19) is reported as 43 µM. The “inhibition (INH)” value [3] was “Not Active”, the Activity [4] was “Non-Toxic” and the Activity [5] was “Non-Toxic”. The Activity (Mus musculus) was “Active”, the “inhibition (INH)” value [6] was “Not Active” and the permeability [7] was 53 ×10⁻⁶ cm/s. For the same compound, the BPR [8] was 0.45, the F [9] was 82% and the bioavailability [10] was 80 to 100%. The fraction unbound [11] was 0.002 to 0.005, the Activity [12] was “Non-Toxic” and the fraction unbound [13] was 0.002 to 0.005. For the same compound, the Activity [14] was “Non-Toxic”, the “inhibition (INH)” value [15] was “Not Active” and the “inhibition (INH)” value [16] was “Not Active”. The “inhibition (INH)” value [17] was “Not Active”, the Activity [18] was “Toxic” and the inhibition [19] was “Active”. For the same compound, the fraction unbound [20] was 0.002 to 0.005, the remaining at 0.5 h, 1 µM [21] was 88 to 100% and the Activity [22] was “Non-Toxic”. The Activity [23] was “Toxic”, the Kinetic_solubility [24] was 95 µM and the “inhibition (INH)” value [25] was “Not Active”. The “inhibition (INH)” value [26] was “Not Active”, the remaining at 0.5 h, 1 µM [27] was 88 to 100% and the “inhibition (INH)” value [28] was “Not Active”. For the same compound, the remaining at 0.5 h, 1 µM [29] was 88 to 100%, the Cmax [30] was 153 ng/mL and the “inhibition (INH)” value [31] was “Not Active”.
